Results: PubChem BioAssay AID623881 (Johns Hopkins Ion Channel Center, 2012)
“And” between values parts separate entries of the source, which are not always exact repeats. Identical values can stand only once. The source made the active and inactive calls.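 How the source made its calls: active means peak Kir2.1 potassium channel inhibition over 30% at one or more doses, plus a fitted dose response curve; inactive means no inhibition at any dose, or no curve fitted.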

Target: Inward rectifier potassium channel 2 (Mus musculus) (UniProt P35561)
Test: off-target blockade of inward rectifier Kir2.1 – cell-based, FluxOR thallium flux, CRC round 4, selectivity assay for KCNK9 inhibitor project, SAR follow-up (AID 623881)
Details: Kir2.1-expressing cells, FluxOR thallium flux fluorescence; for thallium flux ratio, lower = inhibition: at 30 µM (top of the series)
Summary of the method: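 test system = HEK293 cells stably expressing the Kir2.1 inward rectifier channel | reagent = Tl+/K+ stimulus (5x stock K2SO4 plus Tl2SO4) | dosing = 10 concentrations per compound | timing = 90 min dye load, 20 min compound, room temperature | technique = kinetic FluxOR thallium-dye fluorescence | read-out basis = baseline-normalized max-minus-min fluorescence, fitted for IC50 and Hill slope | repeats = ≥2 replicates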

Chain of Inward rectifier potassium channel 2 (Mus musculus) (P35561 whole entry, looked up): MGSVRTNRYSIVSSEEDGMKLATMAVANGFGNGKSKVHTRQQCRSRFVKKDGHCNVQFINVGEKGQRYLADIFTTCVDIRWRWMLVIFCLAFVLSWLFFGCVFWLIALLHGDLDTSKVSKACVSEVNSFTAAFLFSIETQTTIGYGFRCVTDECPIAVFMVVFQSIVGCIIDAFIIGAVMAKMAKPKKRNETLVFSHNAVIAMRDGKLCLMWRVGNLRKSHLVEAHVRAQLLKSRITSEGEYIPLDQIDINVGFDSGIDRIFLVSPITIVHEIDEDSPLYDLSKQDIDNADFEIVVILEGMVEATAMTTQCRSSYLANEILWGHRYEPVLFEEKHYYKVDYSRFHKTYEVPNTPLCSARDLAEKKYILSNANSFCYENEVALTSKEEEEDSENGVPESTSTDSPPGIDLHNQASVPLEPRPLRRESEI

CC(C1C[C@H]2CCC1C2)n1c(-c2ccsc2)n[nH]c1=S (stereo not given in full)
IC50: 23.1 µM

C[C@H]([C@@H]1CC2CC[C@H]1C2)n1c(-c2ccccc2F)n[nH]c1=S
thallium flux ratio, lower = inhibition: inactive

C[C@H]([C@@H]1CC2CC[C@H]1C2)n1c(-c2ccco2)n[nH]c1=S
thallium flux ratio, lower = inhibition: inactive

C[C@H](C1CCCCC1)n1c(-c2ccccc2F)n[nH]c1=S
thallium flux ratio, lower = inhibition: inactive

C[C@H]([C@@H]1CC2CC[C@H]1C2)n1c(-c2ccsc2)n[nH]c1=S
thallium flux ratio, lower = inhibition: inactive

CC([C@@H]1CC2CC[C@H]1C2)n1c(-c2ccsc2)n[nH]c1=S (stereo not given in full)
thallium flux ratio, lower = inhibition: inactive

C[C@@H]([C@@H]1CC2CC[C@H]1C2)n1c(-c2ccsc2)n[nH]c1=S
IC50: 23.5 µM and 25 µM

CCCC(=O)C1CCN(c2ncnc3c2CN(C(=O)c2ccc(-c4ccccc4)cc2)CC3)CC1
thallium flux ratio, lower = inhibition: inactive

CC(C1CC2CCC1C2)n1c(SCC(=O)N2CCN(C)CC2)nnc1-c1ccco1 (stereo not given)
thallium flux ratio, lower = inhibition: inactive

COc1ccc(NC(=O)CSc2nnc(-c3ccco3)n2C(C)C2CC3CCC2C3)cc1OC (stereo not given)
thallium flux ratio, lower = inhibition: inactive

CC(C1CC2CCC1C2)n1c(N)nnc1-c1ccco1 (stereo not given)
thallium flux ratio, lower = inhibition: inactive

COc1ccc(CSc2nnc(-c3ccco3)n2C(C)C2CC3CCC2C3)cc1OC (stereo not given)
IC50: 18.4 µM

COc1cccc(-c2n[nH]c(=S)n2[C@H](C)[C@@H]2CC3CC[C@H]2C3)c1
thallium flux ratio, lower = inhibition: inactive

C[C@H](C1CCCCC1)n1c(-c2ccsc2)n[nH]c1=S
thallium flux ratio, lower = inhibition: inactive

CC(C1CC2CCC1C2)n1c(SCCc2cccc(O)c2)nnc1-c1ccco1 (stereo not given)
IC50: 11.5 µM

C[C@@H]([C@@H]1CC2CC[C@H]1C2)n1c(-c2ccco2)n[nH]c1=S
thallium flux ratio, lower = inhibition: inactive

CC(C1CC2CCC1C2)n1c(SCCN2CCOCC2)nnc1-c1ccco1 (stereo not given)
thallium flux ratio, lower = inhibition: inactive

COc1cccc(-c2n[nH]c(=S)n2[C@H](C)C2CCCCC2)c1
thallium flux ratio, lower = inhibition: inactive

COc1cccc(-c2nnc(SSc3nnc(-c4cccc(OC)c4)n3C(C)C3CC4CCC3C4)n2C(C)C2CC3CCC2C3)c1 (stereo not given)
thallium flux ratio, lower = inhibition: inactive

CC(C1CC2CCC1C2)n1c(-c2ccco2)nn(CCc2ccncc2)c1=S (stereo not given)
thallium flux ratio, lower = inhibition: inactive

COc1ccc(C(=O)CCSc2nnc(-c3ccco3)n2C(C)C2CC3CCC2C3)cc1OC (stereo not given)
thallium flux ratio, lower = inhibition: inactive

COc1cccc(CCSc2nnc(-c3ccco3)n2C(C)C2CC3CCC2C3)c1 (stereo not given)
IC50: 9.06 µM

CC(C1CC2CCC1C2)n1c(SCCc2ccccn2)nnc1-c1ccco1 (stereo not given)
IC50: 15.4 µM

CC(C1CCN(C)CC1)n1c(-c2ccco2)n[nH]c1=S (stereo not given)
thallium flux ratio, lower = inhibition: inactive

COc1ccc(CC(=O)NCc2ccccc2-c2ccccc2C(=O)NCc2ccc(F)cc2F)cc1
thallium flux ratio, lower = inhibition: inactive
